Data from ChEMBL document CHEMBL2010803, “Novel NSAID 1-acyl-4-cycloalkyl/arylsemicarbazides and 1-acyl-5-benzyloxy/hydroxy carbamoylcarbazides as potential anticancer agents and antioxidants” (Eur J Med Chem, 2012).
The source made the active and inactive calls. No cut-off for these calls is given here.

Legend:
[1] = system: Respiratory syncytial virus; assay: Antiviral activity against RSV infected in human cervix carcinoma cells assessed as inhibition of virus-induced cytopathic effect at 0.32 to 100 uM; format: functional, organism-based
Outline: (§1)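 Confluent cell cultures were infected with 100 CCID50 of virus in the presence of test compound at 100, 40, 8, 1.6 and 0.32 μM. Cytopathic effect was scored once it was complete in untreated infected controls.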

Coxsackievirus B4 [2] = assay: Antiviral activity against Coxsackievirus B4 infected in human cervix carcinoma cells assessed as inhibition of virus-induced cytopathic effect at 0.32 to 100 uM; format: functional, organism-based; outline: as §1
L1210 = assay: Cytostatic activity against mouse L1210 cells after 2 days by coulter counter analysis; format: functional, cell-based; conditions: L1210, 48 h
Outline: (§2)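 300,000–500,000 cells/ml mixed 1:1 with compound dilutions and incubated at 37 °C for 2 days (L1210) or 3 days (CEM, HeLa). Cell number counted with a Coulter counter; HeLa trypsinized before counting.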

CCRF-CEM = assay: Cytostatic activity against human CEM cells after 3 days by coulter counter analysis; format: functional, cell-based; conditions: 72 h; outline: as §2
HeLa = assay: Cytostatic activity against human HeLa cells after 3 days by coulter counter analysis; format: functional, cell-based; conditions: 72 h; outline: as §2
HCT-116 = assay: Cytostatic activity against human HCT116 cells after 72 hrs by MTT assay; format: functional, cell-based; conditions: HCT-116, 72 h
Outline: (§3)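 Monolayers in DMEM with 10% FBS, 2 mM L-glutamine and penicillin/streptomycin, 37 °C, 5% CO2. Seeded at 1–3 × 10^4 cells/ml, then compound added in tenfold dilutions (10⁻⁸–10⁻⁴ M) for 72 h. MTT read at 570 nm; percent growth taken against time-zero and untreated controls. IC50 by linear regression; quadruplicate, at least two experiments.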

MCF7 = assay: Cytostatic activity against human MCF7 cells after 72 hrs by MTT assay; format: functional, cell-based; conditions: MCF7, 72 h; outline: as §3
NCI-H460 = assay: Cytostatic activity against human NCI-H460 cells after 72 hrs by MTT assay; format: functional, cell-based; conditions: NCI-H460, 72 h; outline: as §3
HaCaT = assay: Cytostatic activity against human HaCaT cells after 72 hrs by MTT assay; format: ADME, cell-based; outline: as §3
Human alphaherpesvirus 1 = assay: Antiviral activity against HSV1 KOS infected in human lung fibroblast assessed as inhibition of virus-induced cytopathic effect at 0.32 to 100 uM; format: functional, organism-based; outline: as §1
Human alphaherpesvirus 2 = assay: Antiviral activity against HSV2 G infected in human lung fibroblast assessed as inhibition of virus-induced cytopathic effect at 0.32 to 100 uM; format: functional, organism-based; conditions: strain G; outline: as §1
Vaccinia virus = assay: Antiviral activity against Vaccinia virus infected in human lung fibroblast assessed as inhibition of virus-induced cytopathic effect at 0.32 to 100 uM; format: functional, organism-based; conditions: Orthopoxvirus vaccinia
[3] = system: Vesicular stomatitis virus; assay: Antiviral activity against VSV infected in human lung fibroblast assessed as inhibition of virus-induced cytopathic effect at 0.32 to 100 uM; format: functional, organism-based
Human respirovirus 3 = assay: Antiviral activity against Parainfluenza virus 3 infected in african green monkey Vero cells assessed as inhibition of virus-induced cytopathic effect at 0.32 to 100 uM; format: functional, organism-based; outline: as §1
[4] = system: Mammalian orthoreovirus 1; assay: Antiviral activity against Reovirus-1 infected in african green monkey Vero cells assessed as inhibition of virus-induced cytopathic effect at 0.32 to 100 uM; format: functional, organism-based; outline: as §1
Sindbis virus = assay: Antiviral activity against Sindbis virus infected in african green monkey Vero cells assessed as inhibition of virus-induced cytopathic effect at 0.32 to 100 uM; format: functional, organism-based; outline: as §1
Coxsackievirus B4 [5] = assay: Antiviral activity against Coxsackievirus B4 infected in african green monkey Vero cells assessed as inhibition of virus-induced cytopathic effect at 0.32 to 100 uM; format: functional, organism-based; outline: as §1
Punta Toro virus = assay: Antiviral activity against Punta Toro virus infected in african green monkey Vero cells assessed as inhibition of virus-induced cytopathic effect at 0.32 to 100 uM; format: functional, organism-based; outline: as §1
[6] = system: Vesicular stomatitis virus; assay: Antiviral activity against Vesicular stomatitis virus infected in human cervix carcinoma cells assessed as inhibition of virus-induced cytopathic effect at 0.32 to 100 uM; format: functional, organism-based
Outline: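 Confluent human cervix carcinoma (HeLa) cultures received 100 CCID50 of VSV together with the compound at 100, 40, 8, 1.6 or 0.32 μM. Cytopathicity was read at the point of full CPE in infected, untreated control wells.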

Felid alphaherpesvirus 1 = assay: Antiviral activity against Feline herpesvirus infected in feline CRFK cells assessed as inhibition of virus-induced cytopathic effect at 0.32 to 100 uM; format: functional, organism-based; outline: as §1
Feline coronavirus = assay: Antiviral activity against Feline coronavirus infected in feline CRFK cells assessed as inhibition of virus-induced cytopathic effect at 0.32 to 100 uM; format: functional, organism-based; outline: as §1
Influenza A virus [7] = assay: Antiviral activity against Influenza A virus H1N1 infected in MDCK cells assessed as inhibition of virus-induced cytopathic effect at 0.32 to 100 uM; format: functional, organism-based
Outline: (§4)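 Confluent MDCK monolayers were infected in the presence of the compound at 100, 40, 8, 1.6 and 0.32 μM. Viral cytopathicity was scored once it was complete in untreated infected control cultures.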

Influenza A virus [8] = assay: Antiviral activity against Influenza A virus H3N2 infected in MDCK cells assessed as inhibition of virus-induced cytopathic effect at 0.32 to 100 uM; format: functional, organism-based; outline: as §4
Influenza B virus = assay: Antiviral activity against Influenza B virus infected in MDCK cells assessed as inhibition of virus-induced cytopathic effect at 0.32 to 100 uM; format: functional, organism-based; outline: as §4
[9] = system: Human immunodeficiency virus 1; assay: Antiviral activity against HIV1 3B infected in human CEM cells assessed as inhibition of virus-induced CEM giant cell formation at 0.32 to 100 uM after 4 days; format: functional, organism-based; conditions: CCRF-CEM
Outline: (§5)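 CEM cells (~3 × 10^5 cells/cm³) exposed to 100 CCID50/ml of virus and seeded into wells holding compound dilutions. Incubated 4 days at 37 °C, then giant cell formation examined microscopically.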

[10] = system: Human immunodeficiency virus 2; assay: Antiviral activity against HIV2 ROD infected in human CEM cells assessed as inhibition of virus-induced CEM giant cell formation at 0.32 to 100 uM after 4 days; format: functional, organism-based; conditions: ISOLATE ROD, CCRF-CEM; outline: as §5
[11] = system: Radical scavenging activity; assay: Antioxidant activity assessed as DPPH free radical scavenging activity at 100 uM after 20 mins by spectrophotometric analysis; format: functional
Outline: (§6)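 0.05 mM DPPH in absolute ethanol mixed with an equal volume of compound in DMSO (final 100 μM). Shaken and left 20 or 60 min, then absorbance read at 517 nm and percent activity calculated. Three replicates, averaged.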

[12] = system: Radical scavenging activity; assay: Antioxidant activity assessed as DPPH free radical scavenging activity at 100 uM after 60 mins by spectrophotometric analysis; format: functional; outline: as §6
[13] = Antioxidant activity assessed as inhibition of AAPH-induced linoleic acid lipid peroxidation by measuring conjugated diene hydroperoxide level; format: functional; parameters: concentration or dose not given beside the values; conditions: dose or concentration not given here
Outline: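 Linoleic acid sodium salt (10 μL of 16 mM) in 0.05 M phosphate buffer pH 7.4 at 37 °C. Oxidation started under air with 50 μL of 40 mM AAPH. Conjugated diene hydroperoxide formation followed as absorbance rise at 234 nm; control contains the same DMSO level. At least triplicate.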

Glycine max = assay: Inhibition of soybean LOX assessed as conversion of sodium linoleate to 13- hydroperoxylinoleic acid at 100 uM

Row | Structure (SMILES) | inhibition [1] | inhibition (Coxsackievirus B4 [2]) | IC50 (L1210) | IC50 (CCRF-CEM) | IC50 (HeLa) | IC50 (HCT-116) | IC50 (MCF7) | IC50 (NCI-H460) | IC50 (HaCaT) | inhibition (Human alphaherpesvirus 1) | inhibition (Human alphaherpesvirus 2) | inhibition (Vaccinia virus) | inhibition [3] | inhibition (Human respirovirus 3) | inhibition [4] | inhibition (Sindbis virus) | inhibition (Coxsackievirus B4 [5]) | inhibition (Punta Toro virus) | inhibition [6] | inhibition (Felid alphaherpesvirus 1) | other results
1 | CC(C(=O)NNC(=O)NC1CCCCC1)c1cccc(Oc2ccccc2)c1 (stereo not given) | inactive | inactive | 35 µM | 53 µM | 48 µM | 22 µM | 17 µM | 24 µM | 19 µM | inactive | inactive | inactive | inactive | inactive | inactive | inactive | inactive | inactive | inactive | inactive | inhibition (Feline coronavirus): inactive; inhibition (Influenza A virus [7]): inactive; inhibition (Influenza A virus [8]): inactive; inhibition (Influenza B virus): inactive; inhibition [9]: inactive; inhibition [10]: inactive; Activity [11]: 19%; Activity [12]: 22%; inhibition [13]: 63%; inhibition (Glycine max): 13%
2 | CC(C(=O)NNC(=O)NCc1ccccc1)c1cccc(Cc2ccccc2)c1 (stereo not given) | inactive | inactive | 31 µM | 49 µM | 94 µM | 24 µM | 12 µM | 28 µM | 25 µM | inactive | inactive | inactive | inactive | inactive | inactive | inactive | inactive | inactive | inactive | inactive | inhibition (Feline coronavirus): inactive; inhibition (Influenza A virus [7]): inactive; inhibition (Influenza A virus [8]): inactive; inhibition (Influenza B virus): inactive; inhibition [9]: inactive; inhibition [10]: inactive; Activity [11]: 3%; Activity [12]: 9%; inhibition [13]: 48%; inhibition (Glycine max): inactive
3 | CC(C(=O)NNC(=O)NC1CCCC1)c1cccc(Oc2ccccc2)c1 (stereo not given) | inactive | inactive | 55 µM | 73 µM | 39 µM | 36 µM | 20 µM | 33 µM | 18 µM | inactive | inactive | inactive | inactive | inactive | inactive | inactive | inactive | inactive | inactive | inactive | inhibition (Feline coronavirus): inactive; inhibition (Influenza A virus [7]): inactive; inhibition (Influenza A virus [8]): inactive; inhibition (Influenza B virus): inactive; inhibition [9]: inactive; inhibition [10]: inactive; Activity [11]: 16%; Activity [12]: 19%; inhibition [13]: 21%; inhibition (Glycine max): inactive
4 | CC(C(=O)NNC(=O)NCCc1ccccc1)c1cccc(Cc2ccccc2)c1 (stereo not given) | inactive | inactive | 31 µM | 29 µM | 58 µM | 20 µM | 15 µM | 22 µM | 16 µM | inactive | inactive | inactive | inactive | inactive | inactive | inactive | inactive | inactive | inactive | inactive | inhibition (Feline coronavirus): inactive; inhibition (Influenza A virus [7]): inactive; inhibition (Influenza A virus [8]): inactive; inhibition (Influenza B virus): inactive; inhibition [9]: inactive; inhibition [10]: inactive; Activity [11]: 8%; Activity [12]: 15%; inhibition [13]: 71%; inhibition (Glycine max): 17%
